{"source": "paper PMC5792653", "about": "(Nature chemical biology, 2017)", "key": {"Rpn11": {"target": "Rpn11 (Homo sapiens, UniProt O00487)", "assay": "In vitro Rpn11 activity assay", "type": "biochemical"}, "BRCC36": {"target": "BRCC36 (Homo sapiens, UniProt P46736)", "sequence (P46736 whole entry)": "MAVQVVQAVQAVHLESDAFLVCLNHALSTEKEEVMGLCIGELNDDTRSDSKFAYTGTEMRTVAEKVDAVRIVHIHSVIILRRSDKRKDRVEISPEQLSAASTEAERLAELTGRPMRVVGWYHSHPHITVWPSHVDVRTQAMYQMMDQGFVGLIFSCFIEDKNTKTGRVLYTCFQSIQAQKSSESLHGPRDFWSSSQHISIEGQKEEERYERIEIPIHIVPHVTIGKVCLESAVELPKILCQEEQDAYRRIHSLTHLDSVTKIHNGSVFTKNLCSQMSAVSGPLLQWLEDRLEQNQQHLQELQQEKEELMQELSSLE", "sequence (Q9NWV8 whole entry, further chain)": "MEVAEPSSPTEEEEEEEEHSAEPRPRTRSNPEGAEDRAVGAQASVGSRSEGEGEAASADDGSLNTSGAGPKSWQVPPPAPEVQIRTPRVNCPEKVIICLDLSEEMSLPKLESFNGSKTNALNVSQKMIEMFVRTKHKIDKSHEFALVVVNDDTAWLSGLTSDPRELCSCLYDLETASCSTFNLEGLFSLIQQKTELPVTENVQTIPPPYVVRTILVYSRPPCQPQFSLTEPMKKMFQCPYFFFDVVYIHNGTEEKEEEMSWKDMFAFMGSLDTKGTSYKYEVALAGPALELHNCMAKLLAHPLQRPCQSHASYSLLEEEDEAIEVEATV", "sequence (Q9NXR7 whole entry, further chain)": "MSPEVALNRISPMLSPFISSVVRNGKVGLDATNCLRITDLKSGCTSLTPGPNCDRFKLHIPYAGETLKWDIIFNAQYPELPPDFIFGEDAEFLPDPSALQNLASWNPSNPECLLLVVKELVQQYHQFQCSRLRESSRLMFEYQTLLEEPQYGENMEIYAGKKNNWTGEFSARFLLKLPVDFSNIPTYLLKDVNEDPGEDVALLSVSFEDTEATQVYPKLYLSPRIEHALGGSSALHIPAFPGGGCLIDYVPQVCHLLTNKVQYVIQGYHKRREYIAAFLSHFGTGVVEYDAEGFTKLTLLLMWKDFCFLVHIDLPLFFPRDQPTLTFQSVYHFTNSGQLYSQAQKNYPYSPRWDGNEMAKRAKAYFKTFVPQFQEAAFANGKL", "assay": "In vitro BRCC36 activity assay", "type": "biochemical"}, "thermolysin": {"target": "thermolysin (Bacillus thermoproteolyticus, UniProt P00800)", "sequence (P00800 233-548)": "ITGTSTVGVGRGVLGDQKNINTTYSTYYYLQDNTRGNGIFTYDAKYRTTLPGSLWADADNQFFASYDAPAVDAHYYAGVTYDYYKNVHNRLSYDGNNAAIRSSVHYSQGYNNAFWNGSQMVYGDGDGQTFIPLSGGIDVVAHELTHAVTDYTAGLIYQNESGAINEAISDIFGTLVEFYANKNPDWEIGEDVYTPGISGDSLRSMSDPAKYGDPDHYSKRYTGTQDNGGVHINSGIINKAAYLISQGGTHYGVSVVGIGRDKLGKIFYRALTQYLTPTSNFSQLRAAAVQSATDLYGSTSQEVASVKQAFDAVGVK", "assay": "Thermolysin inhibition assay", "type": "biochemical, bacterial"}, "USP25": {"target": "T1, USP25 (Homo sapiens, UniProt Q9UHP3)", "T1 sequence (Q9UHP3 1-1055)": "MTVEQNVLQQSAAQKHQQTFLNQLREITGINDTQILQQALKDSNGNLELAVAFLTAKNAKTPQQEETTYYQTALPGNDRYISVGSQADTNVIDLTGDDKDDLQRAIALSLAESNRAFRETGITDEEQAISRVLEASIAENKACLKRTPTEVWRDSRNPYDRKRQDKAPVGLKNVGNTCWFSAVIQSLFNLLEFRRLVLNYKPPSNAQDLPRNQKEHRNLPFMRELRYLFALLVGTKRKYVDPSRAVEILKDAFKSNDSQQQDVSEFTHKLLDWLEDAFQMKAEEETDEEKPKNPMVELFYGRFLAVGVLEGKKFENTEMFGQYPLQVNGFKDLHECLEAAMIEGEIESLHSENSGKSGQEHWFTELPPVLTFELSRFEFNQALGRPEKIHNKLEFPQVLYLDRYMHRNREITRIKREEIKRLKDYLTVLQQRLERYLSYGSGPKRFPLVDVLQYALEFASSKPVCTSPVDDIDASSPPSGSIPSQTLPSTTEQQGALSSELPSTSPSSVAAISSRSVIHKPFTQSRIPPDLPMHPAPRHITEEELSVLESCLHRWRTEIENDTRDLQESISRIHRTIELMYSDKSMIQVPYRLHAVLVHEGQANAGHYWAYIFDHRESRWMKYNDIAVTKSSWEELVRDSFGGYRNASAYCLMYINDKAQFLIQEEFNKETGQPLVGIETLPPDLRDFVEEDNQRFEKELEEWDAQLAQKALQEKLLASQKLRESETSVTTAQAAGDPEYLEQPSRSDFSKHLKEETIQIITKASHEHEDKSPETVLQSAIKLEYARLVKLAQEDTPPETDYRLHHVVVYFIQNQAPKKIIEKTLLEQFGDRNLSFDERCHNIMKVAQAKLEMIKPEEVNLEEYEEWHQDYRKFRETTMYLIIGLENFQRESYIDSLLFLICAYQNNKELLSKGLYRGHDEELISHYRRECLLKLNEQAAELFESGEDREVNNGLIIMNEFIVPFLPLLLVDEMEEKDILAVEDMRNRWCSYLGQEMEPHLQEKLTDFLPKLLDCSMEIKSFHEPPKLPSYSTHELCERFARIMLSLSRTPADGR", "assay": "In vitro DUB activity assay, USP25", "type": "biochemical", "conditions": "50 μM THL", "procedure,_shortened": "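Human USP25 or USP5 expressed in E. coli and purified. Enzyme (4 nM) preincubated 30 min at 30°C in Hepes pH 7.3 buffer (KOAc, Mg(OAc)2, EGTA, 1 mM DTT, Tween 20, ovalbumin, protease inhibitors) with DMSO, 50 μM test compound or 50 μM PR619. Reaction started with 1 μM K48-linked tetra-ubiquitin, stopped after 10 or 30 min with SDS sample buffer plus DTT, and analysed by anti-Ub Western blot.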"}, "20S proteasome": {"target": "20S proteasome (Homo sapiens, UniProt P28072+P28074+Q99436)", "assay": "20S proteasome assay", "type": "biochemical", "procedure,_shortened": "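Purified 20S proteasome (1.4 nM) preincubated at 37°C in 25 mM Hepes pH 7.6, 0.5 mM EDTA, 0.03% SDS. Fluorogenic substrates Suc-LLVY-AMC, Suc-LY-AMC, Bz-VGR-AMC or Z-LLE-AMC added to 10 μM final. Hydrolytic activity read as rate of AMC release by fluorescence at 20 min intervals.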"}, "RNA polymerase II": {"target": "RNA polymerase II (Saccharomyces cerevisiae, UniProt P04050+P08518)", "assay": "In vitro run-off transcription using tailed templates, Pol II", "type": "biochemical, S.cerevisiae", "conditions": "affinity purified polymerase"}, "HeLa cells": {"tested_on": "HeLa cells", "assay": "Turnover of c-MYC in HeLa cells", "type": "cell-based", "conditions": "10 μM THL"}, "zebrafish embryos": {"tested_on": "zebrafish embryos", "conditions": "cited from earlier work"}}}
{"smiles": "CC(=O)Nc1c2sscc-2n(C)c1=O", "note": "[THL, thiolutin]", "values": [{"measurement": "inhibition of Rpn11 in presence of excess Zn(cyclen)^2+", "setting": "Rpn11; 1 mM DTT and 0,1 mM Zn(cyclen)^2+", "value": "abrogated inhibition of Rpn11"}, {"measurement": "inhibition of deubiquitylation of substrates by 19S, oxidized versus reduced THL", "setting": "Rpn11; purified 26S, absence and presence of 1 mM DTT", "value": "only reduced THL inhibited"}, {"measurement": "de-ubiquitylation of substrate by BRISC (in words)", "setting": "BRCC36", "value": "inhibited de-ubiquitylation of substrate by BRISC"}, {"measurement": "IC50", "setting": "thermolysin", "value": "~2500", "unit": "nM"}, {"measurement": "inhibition of cystein isopeptidase UPS25", "setting": "USP25", "value": "did not inhibit"}, {"measurement": "trypsin-, chymotrypsin-, and caspase-like activities of the proteolytic core", "setting": "20S proteasome", "value": "did not inhibit"}, {"measurement": "inhibition of yeast RNA polymerase II, run-off transcription", "setting": "RNA polymerase II", "value": "None of the three yeast polymerases were inhibited"}, {"measurement": "degradation of c-MYC", "setting": "HeLa cells", "value": "blocked degradation of c-MYC"}, {"measurement": "lethality of zebrafish embryos", "setting": "zebrafish embryos", "value": "high lethality"}]}
